Screening data: PubChem, several laboratories
HUVEC inhibit: inhibitors of HUVEC proliferation, primary screen, cell-based, 384-well; CellTiter-Glo luminescence, 72 h; active compounds read low; viability, % at 10 µM (by protocol); hit rate 1.1% among 86,000; AID 648, 2007;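 active = viability at or below 30%; inactive = viability above 30%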;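 also: 100% = median luminescence of DMSO-only cell control wells on each plate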
Jurkat tox 60K: cytotoxicity toward Jurkat T cells, primary screen, cytotoxicity control, cell-based, Jurkat E6.1, 60K MLSMR library | Jurkat E6.1 viability, ATP luminescence, 48 h | inhibition, % at 4 µM | hit rate 1.2% among 56,000 | AID 463, 2006;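 active = inhibition above the mean inhibition of all tested compounds plus 3 SD, cut at about 28% in these data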
Lung fibro prol: antiproliferative effect on LL 47 fibroblasts – human, LL 47 cells, CellTiter-Glo luminescence, primary screen; LL 47 human lung fibroblast viability, ATP luminescence; active compounds read low; viability, % at 10 µM; hit rate 1.1% among 85,000;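 active = viability at or below 50% in the single dose screen; inactive = viability above 50%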;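 also: compound exposure lasted 72 h before the ATP readout; 100% = median luminescence of untreated cell-only wells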
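Times – overnight cell rest, 72 h compound treatment at 37 °C · Test system – human lung fibroblast line LL 47, low passage · Amount – 1,150 cells in each well · Controls – cell-only wells, no compound · Doses – 0.1% DMSO in all compound wells · Measured by – CellTiter-Glo luminescence · Buffer or medium – IMEM plus 15% FBS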
H69AR inhibit: proliferation blockers of H69AR lung cancer cells, primary screen, cell-based, human, 86K library; H69AR lung tumor viability, ATP luminescence, 72 h; active compounds read low; viability, % at 10 µM; hit rate 6% among 85,000; AID 598, 2007;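 active = viability at or below 40%; inactive = viability above 40%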;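 also: multidrug resistant small cell line overexpressing MRP-1 efflux transporter; 100% = mean luminescence of untreated control wells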
Ecoli WT expand: growth inhibitors of wild-type E. coli, primary screen, strain BW25113, expanded library, OD600. OD600 absorbance. growth inhibition, % at 100 µM. hit rate 0.15% among 98,000;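 active = growth inhibition above about 50% at one test dose, limit read from the data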;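 also: growth measured after 20 h incubation at 37 °C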
Ecoli tolC: growth inhibitors of E. coli tolC mutant, primary screen, strain BW25113 ΔtolC::kan, 384-well. OD615. growth inhibition, % at 10 µM (by protocol). hit rate 2.2% among 65,000;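 active = growth inhibition at or above a cutoff equal to the mean over every tested compound plus 3 SD, cut at about 60% in these data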;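 also: growth measured after 20 h incubation at 37 °C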
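Test system: E. coli BW25113 ΔtolC::kan bacteria | Medium: Kanamycin-containing LB broth (50 µg/mL) | Dosing: One dose of 10 µM final | Times: 20 h incubation with compound, 37 °C | Detection: Optical density read at 615 nm | Read-out basis: Percent growth inhibition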
* marks the source's active call; other numbers are inactive results; nt = not tested or not shown. Hits are enriched below; roughly 6.4% of the tested compounds scored in any of these assays.

SMILES | HUVEC inhibit | Jurkat tox 60K | Lung fibro prol | H69AR inhibit | Ecoli WT expand | Ecoli tolC
CSCC[C@H](NC(=O)OC(C)(C)C)c1nnc(SCc2cccc(F)c2)o1 | 91.7 | -4.5 | 87.9 | nt | -6.0 | 29.1
CCc1ccc(NC(=O)CSC2=C(C#N)C(c3ccco3)C3=C(CCCC3=O)N2)cc1 (centres undefined) | 86.3 | nt | 94.0 | 88.5 | -2.0 | 10.2
Nc1ccc2nc(-c3cc(Cl)c(N)c(Cl)c3)[nH]c2c1 | 64.7 | nt | 81.3 | 34.9* | nt | nt
Oc1ccc(-c2nnc(SCC3CCCCC3)o2)cc1 | 86.7 | 21.4 | 102.3 | 34.6* | -8.0 | 11.0
O=C(NCc1nc2ccccc2[nH]1)c1ccc(Cl)c(S(=O)(=O)N2CCCC2)c1 | 89.3 | 4.4 | 99.0 | 75.6 | 25.0 | 27.9
CCN(CC)Cc1c(O)ccc2c([N+](=O)[O-])c(C)n(-c3ccc(OC)cc3)c12 | 64.3 | nt | 93.2 | 38.6* | nt | nt
Cc1ccc(CN2CCC(C(=O)NCCC(C)C)CC2)o1 | 90.3 | -3.1 | 99.0 | 76.8 | 0.0 | -8.2
CCOC(=O)CC(=O)CSc1nc2c(cc1C#N)CCC2 | 75.7 | nt | 100.7 | 34.6* | 2.0 | nt
Cc1ccc(N2C(=O)CC(n3ccnc3)C2=O)cc1C (centres undefined) | 94.8 | nt | 97.1 | 105.5 | 3.0 | nt
COC(=O)C(CC(=O)c1ccc(Br)cc1)n1ccnc1 (centres undefined) | 68.7 | 0.3 | 28.3* | 88.0 | 59.0* | 5.2
CCOc1ccc2[nH]c(=O)c(CN(Cc3ccco3)C(=O)c3ccc(Br)cc3)cc2c1 | 57.5 | -8.4 | 66.0 | 19.0* | -7.0 | 3.3
COc1ccc(-c2cc(C(=O)O)c3c(C)nn(-c4ccccn4)c3n2)cc1 | 97.4 | nt | 102.7 | 92.6 | 3.0 | nt
CSc1sc2ccccc2[n+]1CCCS(=O)(=O)[O-] | nt | nt | nt | nt | 0.0 | nt
CCN(CC)C(=O)c1ccc(S(=O)(=O)N2CCC(c3nc4ccccc4s3)CC2)cc1 | 82.3 | nt | 96.1 | 48.1 | nt | nt
O=C1CSC(c2cn(-c3ccccc3)nc2-c2cc3ccccc3oc2=O)N1Cc1ccccc1 (centres undefined) | 77.2 | nt | 100.4 | 24.3* | -2.0 | nt
Cc1[nH]nc2c1C(=O)CCC2 | 104.6 | -8.1 | 101.9 | 100.4 | -3.0 | -16.3
N#CC1=C(N)Oc2n[nH]c(-c3ccccn3)c2C1c1c(F)cccc1Cl (centres undefined) | 88.6 | nt | 82.3 | 80.6 | -5.0 | nt
O=c1c(C=Nc2ccc(Cl)cc2)c[nH]n1-c1cccc(Cl)n1 | nt | nt | nt | nt | 3.0 | nt
CC1CCN(c2c(NCC3CCC(C(=O)N4CCc5ccccc5C4)CC3)c(=O)c2=O)CC1 (centres undefined) | nt | nt | nt | nt | -2.0 | nt
O=C(CN(c1ccccc1F)S(=O)(=O)c1ccccc1)NC1CCCCCC1 | 87.5 | nt | 89.3 | 80.7 | -3.0 | nt
CC(NC(=O)Nc1nnc(C(F)(F)F)s1)(C(F)(F)F)C(F)(F)F | 27.9* | nt | 27.9* | 6.2* | 71.0* | 2.9
CCOC(=O)NC1(NC2CCCCC2)Oc2ccccc2O1 | 89.0 | 3.6 | nt | 21.0* | 38.0 | 1.0
Cc1ccn(C(=O)c2cc3c(C)nn(-c4ccccc4)c3s2)n1 | 53.4 | nt | 109.9 | 81.2 | -3.0 | nt
CC1=Nc2ccccc2/C1=C/c1sc(=N)n(-c2nccs2)c1O | 51.7 | nt | 52.5 | 2.9* | -10.0 | nt
CCOc1ccc2nc(Cl)c(/C=C/C(=O)c3ccco3)cc2c1 | 77.4 | nt | 93.0 | 8.9* | -5.0 | nt
SMILES | HUVEC inhibit | Jurkat tox 60K | Lung fibro prol | H69AR inhibit | Ecoli WT expand | Ecoli tolC
COc1ccc(CN(Cc2cc3cc4c(cc3[nH]c2=O)OCO4)C(=O)NC2CCCCC2)cc1 | nt | -7.6 | nt | nt | -14.0 | 72.0*
CCOC(=O)CSC1=C(C#N)C(c2ccccc2)C(C(C)=O)=C(C)N1 (centres undefined) | 105.5 | 6.8 | 104.0 | 80.0 | 5.0 | 41.1
Oc1ccc(Cl)cc1-c1cc(-c2cccc(Br)c2)n[nH]1 | 44.0 | nt | 59.0 | 4.2* | -8.0 | nt
Cc1cc(=O)[nH]c(-n2nc(C)c(Oc3ccccc3O)c2C)n1 | 117.6 | 4.2 | 85.5 | 66.2 | -15.0 | 37.6
COc1cccc(N2CCN(C3CC(=O)N(c4ccc(Cl)c(Cl)c4)C3=O)CC2)c1 (centres undefined) | 93.1 | -0.5 | 103.9 | 98.9 | -2.0 | 6.5
Oc1ccccc1-c1cc(-c2ccco2)[nH]n1 | 97.0 | nt | 79.6 | 69.9 | 17.0 | nt
Cc1nc2sc(C(c3ccccc3)N3CCOCC3)c(O)n2n1 (centres undefined) | 89.7 | 0.0 | 102.2 | 99.0 | nt | -15.9
CCn1c2ccc(OC)cc2c2nc3ccccc3nc21 | 76.8 | nt | 87.0 | 43.6 | nt | nt
CCCCN(CCCC)S(=O)(=O)c1ccc(C(=O)Nc2nnc(COC)o2)cc1 | 33.9 | 17.5 | 67.0 | 27.3* | 5.0 | 96.9*
Cc1c(C(=O)/C=C/c2cccs2)oc2ccc(F)cc12 | 84.9 | nt | 88.9 | 21.4* | -14.0 | nt
Cc1ccccc1NC(=O)N(CCc1nc2ccccc2[nH]1)Cc1ccccc1 | 68.0 | nt | 98.9 | 16.5* | nt | nt
N#Cc1c(NC(=O)c2ccc(Cn3cc(Br)cn3)o2)sc2c1CCCCCC2 | 71.7 | 8.1 | 92.2 | 84.7 | -16.0 | 60.7*
CN(c1ccccc1)S(=O)(=O)c1ccc(NC(=O)c2ccc(-c3ccccc3)cc2)cc1 | nt | nt | nt | nt | -18.0 | nt
CCOc1ccc2[nH]c(=O)c(CN(Cc3ccc(F)cc3)C(=O)c3ccco3)cc2c1 | 48.7 | 10.8 | 77.9 | 15.9* | -7.0 | 11.0
Cc1nnc(NC(=O)CSc2nnc3scc(-c4ccc(C)c(C)c4)n23)s1 | 88.2 | 7.0 | 96.3 | 96.8 | 3.0 | 2.0
COc1ccc(OC)c(-n2nnnc2SCC(=O)Nc2nc(C)c(C)s2)c1 | 78.5 | 5.1 | 96.9 | 20.3* | -20.0 | 5.9
COc1cc(-c2nnc3sc(-c4cccs4)nn23)cc(OC)c1OC | 80.4 | 9.3 | 54.0 | 20.8* | -2.0 | 1.9
O=C1C(C=Nc2ccccc2)=C(O)c2ccccc21 | 79.7 | nt | 101.6 | 62.8 | -2.0 | nt
COc1ccc(OCC(=O)Nc2ncc3c(n2)CC(C)(C)CC3=O)cc1 | 90.4 | 4.9 | 98.4 | 86.5 | 0.0 | 12.0
COc1ccc(CNCc2cc3c(C(C)(C)C)nn(-c4ccccc4)c3[nH]c2=O)cc1 | 72.1 | nt | 69.4 | 24.1* | 0.0 | nt
Oc1ccc2c(c1)oc1cc(O)ccc12 | 56.7 | 22.4 | 75.7 | 5.2* | 35.0 | 100.0*
COC(=O)c1ccccc1NC(=O)C1CC(=O)N(c2ccc(F)cc2)C1 (centres undefined) | nt | -8.5 | nt | nt | 4.0 | 7.1
O=C(O)Cn1c(SCc2ccccc2)nc2ccccc21 | 99.9 | nt | 96.7 | 90.8 | 10.0 | nt
CCOc1nnc(C)c2c(C)n(-c3cccc(OC)c3)nc12 | nt | nt | nt | nt | 6.0 | nt
